Results as given in ChEMBL document CHEMBL4190236, “New arylpyrazoline-coumarins: Synthesis and anti-inflammatory activity” (Eur J Med Chem, 2017).
Active and inactive are the calls of the source. The rule behind the calls is not given here.

Assays:
[1] = target: Mitogen-activated protein kinase kinase kinase 7 (Mus musculus) (UniProt Q62073); experiment: Inhibition of TAK1 in mouse RAW264.7 cells assessed as inhibition of LPS-induced NFkB activation by measuring reduction in nuclear translocation of p65 at 2.5 to 10 uM preincubated for 1 hr followed by LPS stimulation measured after 3 hrs by Western blot method
[2] = tested on: RAW264.7; experiment: Anti-inflammatory activity in mouse RAW264.7 cells assessed as inhibition of LPS-induced TNFalpha release preincubated for 1 hr followed by LPS stimulation measured after 24 hrs by ELISA; assay type: functional, cell-based
How it was run: (§1)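 Serum-starved (2.5 h) RAW264.7 cells were pretreated 1 h with a range of compound concentrations, then given LPS 1 µg/mL for 24 h. TNF-α or IL-6 in the medium was quantified by mouse ELISA and normalized to protein of viable cell pellets.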

[3] = tested on: RAW264.7; experiment: Anti-inflammatory activity in mouse RAW264.7 cells assessed as inhibition of LPS-induced iNOS protein expression preincubated for 1 hr followed by LPS stimulation measured after 24 hrs by Western blot method; assay type: functional, cell-based
How it was run: (§2)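 Cells grown 24 h, serum-starved 2.5 h, pretreated 1 h with compound, then LPS 1 µg/mL for 24 h. Lysed in RIPA on ice, run on 10% SDS-PAGE, transferred to PVDF. Probed overnight at 4 °C with primary antibody for iNOS (130 kDa) or COX-2 (72 kDa), then HRP secondary. β-actin as loading control. At least three independent experiments.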

[4] = tested on: Rattus norvegicus; experiment: Anti-inflammatory activity in Sprague-Dawley rat assessed as inhibition of carrageenan-induced paw edema at 10 mg/kg, po administered 30 mins prior to carrageenan challenge measured after 1 hr relative to control; assay type: functional
How it was run: (§3)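 Male rats given test agent or diclofenac orally at 10 mg/kg, suspended in 0.5% Na CMC, 30 min before 0.1 mL of 1% (w/v) carrageenan injected into right hind paw. Vehicle control received 0.5% sodium CMC. Paw thickness measured at 1, 3 and 5 h. % inhibition calculated from paw oedema of treated versus control group. Table gives n = 5.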

[5] = tested on: Rattus norvegicus; experiment: Anti-inflammatory activity in po dosed adjuvant-induced Sprague-Dawley rat arthritis model assessed as reduction in inflammatory cell infilteration administered once daily from day 14 to 28 post-immunization measured by H and E staining based histopathological analysis; assay type: functional, organism-based
How it was run: (§4)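 Male SD rats (180–200 g), 8 per group. Arthritis induced by one intradermal injection of 0.1 mL CFA (heat-killed M. butyricum in paraffin oil, 10 mg/mL) into the right hind paw. Test agent at 45 or 90 mg/kg, aspirin 50 mg/kg, in 0.5% CMC-Na, given intragastrically once daily on days 14–28. Right ankle joints taken at day 28, fixed, EDTA-decalcified, cut at 5 µm and H&E stained.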

[6] = tested on: RAW264.7; experiment: Cytotoxicity against mouse RAW264.7 cells assessed reduction in cell viability at 10 to 40 uM by MTT assay; assay type: cell-based; details: raw264.7, 40 µM
[7] = tested on: RAW264.7; experiment: Anti-inflammatory activity in mouse RAW264.7 cells assessed as inhibition of LPS-induced nitric oxide production preincubated for 1 hr followed by LPS stimulation measured after 24 hrs by Griess assay; assay type: functional, cell-based
How it was run: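 Griess nitrite assay. RAW264.7 cells pretreated 1 h with compound, then LPS 1 µg/mL for 24 h. Supernatant mixed 1:1 with Griess reagent, OD read at 540 nm against a NaNO2 standard curve. At least three independent experiments, each in duplicate.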

[8] = tested on: Rattus norvegicus; experiment: Anti-inflammatory activity in Sprague-Dawley rat assessed as inhibition of carrageenan-induced paw edema at 10 mg/kg, po administered 30 mins prior to carrageenan challenge measured after 5 hrs relative to control; assay type: functional
How it was run: as §3

[9] = tested on: RAW264.7; experiment: Anti-inflammatory activity in mouse RAW264.7 cells assessed as inhibition of LPS-induced IL-6 release preincubated for 1 hr followed by LPS stimulation measured after 24 hrs by ELISA; assay type: functional, cell-based
How it was run: as §1

[10] = target: Mitogen-activated protein kinase kinase kinase 7 (Mus musculus) (UniProt Q62073); experiment: Inhibition of TAK1 in mouse RAW264.7 cells assessed as inhibition of LPS-induced NFkB activation by measuring reduction in nuclear translocation of p65 at 2.5 to 10 uM preincubated for 1 hr followed by LPS stimulation measured after 3 hrs by DAPI staining based immunofluorescence assay
[11] = target: Mitogen-activated protein kinase kinase kinase 7 (Mus musculus) (UniProt Q62073); experiment: Inhibition of LPS-induced TAK1 phosphorylation in mouse RAW264.7 cells preincubated for 1 hr followed by LPS stimulation measured after 30 min by Western blot method
[12] = tested on: RAW264.7; experiment: Anti-inflammatory activity in mouse RAW264.7 cells assessed as inhibition of LPS-induced TNFalpha release at 10 uM preincubated for 1 hr followed by LPS stimulation measured after 24 hrs by ELISA relative to control; assay type: functional
How it was run: (§5)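 RAW264.7 cells (DMEM, 10% FBS, 37 °C, 5% CO2) plated at 7 × 10^4 cells/well and grown 24 h, then serum-starved 2.5 h. Exposed to 10 µM compound for 1 h, then LPS 1 µg/mL for 24 h. TNF-α or IL-6 in the medium quantified by mouse ELISA. Cytokine amount normalized to protein of viable cell pellets. Expressed as % inhibition.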

[13] = tested on: Rattus norvegicus; experiment: Anti-inflammatory activity in po dosed adjuvant-induced Sprague-Dawley rat arthritis model assessed as reduction in synovial hyperplasia administered once daily from day 14 to 28 post-immunization measured by H and E staining based histopathological analysis; assay type: functional, organism-based
How it was run: as §4

[14] = tested on: Rattus norvegicus; experiment: Anti-inflammatory activity in Sprague-Dawley rat assessed as inhibition of carrageenan-induced paw edema at 10 mg/kg, po administered 30 mins prior to carrageenan challenge measured after 3 hrs relative to control; assay type: functional
How it was run: as §3

[15] = tested on: RAW264.7; experiment: Anti-inflammatory activity in mouse RAW264.7 cells assessed as inhibition of LPS-induced IL-6 release at 10 uM preincubated for 1 hr followed by LPS stimulation measured after 24 hrs by ELISA relative to control; assay type: functional
How it was run: as §5

[16] = tested on: Rattus norvegicus; experiment: Anti-inflammatory activity in po dosed adjuvant-induced Sprague-Dawley rat arthritis model assessed as reduction in bone destruction administered once daily from day 14 to 28 post-immunization measured by H and E staining based histopathological analysis; assay type: functional, organism-based
How it was run: as §4

[17] = tested on: RAW264.7; experiment: Anti-inflammatory activity in mouse RAW264.7 cells assessed as inhibition of LPS-induced COX2 protein expression preincubated for 1 hr followed by LPS stimulation measured after 24 hrs by Western blot method; assay type: functional, cell-based
How it was run: as §2

[18] = target: Mitogen-activated protein kinase kinase kinase 7 (Mus musculus) (UniProt Q62073); experiment: Inhibition of TAK1 in mouse RAW264.7 cells assessed as reduction in LPS-induced MAPK p38 phosphorylation preincubated for 1 hr followed by LPS stimulation measured after 30 mins by Western blot method
[19] = target: Transcription factor p65 (Mus musculus) (UniProt Q04207); experiment: Inhibition of LPS-induced NFkB activation in mouse RAW264.7 cells assessed as reduction in nuclear translocation of p65 at 20 uM preincubated for 1 hr followed by LPS stimulation measured after 3 hrs by Western blot method; assay type: cell-based
Sequence of Transcription factor p65 (Mus musculus) (Q04207 whole entry): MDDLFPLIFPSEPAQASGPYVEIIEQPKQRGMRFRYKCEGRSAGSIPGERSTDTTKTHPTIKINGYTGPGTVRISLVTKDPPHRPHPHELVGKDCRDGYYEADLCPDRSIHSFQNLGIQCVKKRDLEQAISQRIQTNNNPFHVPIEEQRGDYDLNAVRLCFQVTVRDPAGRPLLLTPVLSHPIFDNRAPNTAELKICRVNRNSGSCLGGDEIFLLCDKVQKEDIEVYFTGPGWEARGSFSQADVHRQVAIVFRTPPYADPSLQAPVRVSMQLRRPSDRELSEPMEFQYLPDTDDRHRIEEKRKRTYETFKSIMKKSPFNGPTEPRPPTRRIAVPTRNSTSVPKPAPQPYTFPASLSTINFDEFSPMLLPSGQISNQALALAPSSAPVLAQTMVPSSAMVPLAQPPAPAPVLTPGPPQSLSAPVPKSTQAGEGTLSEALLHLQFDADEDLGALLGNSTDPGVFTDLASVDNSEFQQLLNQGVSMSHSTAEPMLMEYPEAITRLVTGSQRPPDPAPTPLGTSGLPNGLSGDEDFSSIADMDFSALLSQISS

Sequence of Mitogen-activated protein kinase kinase kinase 7 (Mus musculus) (Q62073 whole entry, looked up): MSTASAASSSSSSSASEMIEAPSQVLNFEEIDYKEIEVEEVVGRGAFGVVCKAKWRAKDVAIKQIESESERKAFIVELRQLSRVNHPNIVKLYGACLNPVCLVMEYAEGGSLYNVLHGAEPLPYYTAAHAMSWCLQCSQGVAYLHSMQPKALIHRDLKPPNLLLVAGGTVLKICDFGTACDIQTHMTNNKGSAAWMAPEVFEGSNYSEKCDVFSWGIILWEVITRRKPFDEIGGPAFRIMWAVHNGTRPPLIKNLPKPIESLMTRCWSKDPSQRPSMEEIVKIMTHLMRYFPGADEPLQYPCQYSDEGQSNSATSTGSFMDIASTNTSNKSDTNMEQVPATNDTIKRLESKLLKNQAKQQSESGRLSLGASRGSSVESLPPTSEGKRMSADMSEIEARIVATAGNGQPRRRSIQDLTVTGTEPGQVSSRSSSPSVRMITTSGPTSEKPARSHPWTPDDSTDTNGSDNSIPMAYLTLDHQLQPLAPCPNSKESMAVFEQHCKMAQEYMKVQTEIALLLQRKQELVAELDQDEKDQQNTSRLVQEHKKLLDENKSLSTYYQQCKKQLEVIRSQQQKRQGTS

`COc1ccc(-c2coc3cc(OCC(=O)N4N=C(c5cc6ccccc6oc5=O)CC4c4ccc(C(F)(F)F)cc4)ccc3c2=O)cc1` (stereo not drawn) was tested, and the inhibition [1] was “Active”, the IC50 [2] was 16.8 µM and the Activity [3] was “Dose-dependent effect”. For the same molecule, the inhibition in vivo at 10 mg/kg [4] was 49%, the Activity [5] was “Dose-dependent effect” and the Activity [6] was “Non-Toxic”. The Activity [7] was “Dose-dependent effect”, the inhibition in vivo at 10 mg/kg [8] was 59% and the IC50 [9] was 14.2 µM. For the same molecule, the inhibition [10] was “Active”, the inhibition [11] was “Dose-dependent effect” and the inhibition at 10 µM [12] was 40.4%. The Activity [13] was “Dose-dependent effect”, the inhibition in vivo at 10 mg/kg [14] was 60% and the inhibition at 10 µM [15] was 41.2%. For the same molecule, the Activity [16] was “Dose-dependent effect”, the Activity [17] was “Dose-dependent effect” and the inhibition [18] was “Dose-dependent effect”.
`CC(C)NCC(=O)N1N=C(c2cc3ccccc3oc2=O)CC1c1ccccc1C(F)(F)F` (stereo not drawn) was tested, and the inhibition in vivo at 10 mg/kg [4] was 17%, the inhibition in vivo at 10 mg/kg [8] was 13% and the inhibition in vivo at 10 mg/kg [14] was 20%.
`O=C(O)Cc1ccccc1Nc1c(Cl)cccc1Cl` [DICLOFENAC] showed an inhibition in vivo at 10 mg/kg [4] of 41%, an inhibition in vivo at 10 mg/kg [8] of 48% and an inhibition in vivo at 10 mg/kg [14] of 77%.
For `O=C(CN1CCCCC1)N1N=C(c2cc3ccccc3oc2=O)CC1c1ccc(C(F)(F)F)cc1` (stereo not drawn), the inhibition in vivo at 10 mg/kg [4] was 32%, the inhibition in vivo at 10 mg/kg [8] was 36% and the inhibition [12] was “Active”. The inhibition in vivo at 10 mg/kg [14] was 41% and the inhibition [15] was “Active”.
In the case of `Cc1ccc(-c2cc(C(F)(F)F)nn2-c2ccc(S(N)(=O)=O)cc2)cc1` [CELECOXIB], the inhibition in vivo at 10 mg/kg [4] is reported as 55%, the inhibition in vivo at 10 mg/kg [8] is reported as 61% and the inhibition in vivo at 10 mg/kg [14] is reported as 59%.
For `Cc1ccc(S(=O)(=O)/C=C/C#N)cc1`, the inhibition [19] was “Active”.
In the case of `C=CCN(CC=C)CC(=O)N1N=C(c2cc3ccccc3oc2=O)CC1c1ccccc1C(F)(F)F` (stereo not drawn), the inhibition in vivo at 10 mg/kg [4] is reported as 28%, the inhibition in vivo at 10 mg/kg [8] is reported as 45% and the inhibition [12] is reported as “Active”. For the same molecule, the inhibition in vivo at 10 mg/kg [14] was 49% and the inhibition [15] was “Active”.
